Experimental data taken from EPA's CvTdb concentration-time database.

Legend:
[1] = system: Rat; assay: concentration in plasma after dosing; conditions: 10 min; dosed: Gemfibrozil; 4.29 mg/kg; oral; Male; Sprague-Dawley
[2] = system: Rat; assay: concentration in plasma after dosing; conditions: 1 h; dosed: Gemfibrozil; 100 mg/kg; oral; Male; Sprague-Dawley
[3] = system: Rat; assay: concentration in plasma after dosing; conditions: 5 min; dosed: Gemfibrozil; 50 mg/kg; oral; Male; Sprague-Dawley
[4] = system: Rat; assay: concentration in plasma after dosing; conditions: 1 h; dosed: Gemfibrozil; 50 mg/kg; oral; Male; Sprague-Dawley
[5] = system: Rat; assay: concentration in plasma after dosing; conditions: 0.5 h; dosed: Gemfibrozil; 100 mg/kg; oral; Male; Sprague-Dawley
[6] = system: Rat; assay: concentration in plasma after dosing; conditions: 18 h; dosed: Gemfibrozil; 50 mg/kg; oral; Male; Sprague-Dawley
[7] = system: Rat; assay: concentration in plasma after dosing; conditions: dosed: 678-39-7, 12 mg/kg, iv, Male, F344
[8] = system: Rat; assay: concentration in plasma after dosing; conditions: dosed: Fluorotelomer alcohol 8+2, 12 mg/kg, oral, Male, Harlan Sprague Dawley
[9] = system: Rat; assay: concentration in brain after dosing; conditions: 3 h; dosed: Fluorotelomer alcohol 8+2; 24 mg/kg; oral; Male; Harlan Sprague Dawley
[10] = system: Rat; assay: concentration in plasma after dosing; conditions: 3 h; dosed: Fluorotelomer alcohol 8+2; 12 mg/kg; oral; Male; Harlan Sprague Dawley
[11] = system: human; assay: concentration in expired air after dosing; conditions: dosed: trichloroethylene, 100 ppm, inhalation, duration: 4 hr, person
Method in brief: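 Concentration-versus-time or amount-versus-time points were compiled from published in vivo toxicokinetic studies and from two structured collections. The studies were found by PubMed searching, classifier screening and manual review. Points were mostly digitised from plot screenshots with WebPlotDigitizer, otherwise copied from tables, and kept in the reported units. Dose, route, subject details and medium were curated by hand from each paper, and sampling and analytical methods follow each source and were often unreported.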

[12] = system: Rat; assay: concentration in liver after dosing; conditions: 6 h; dosed: Perfluorooctane Sulfonate; 20 mg/kg; oral; Female; F344
[13] = system: Rat; assay: concentration in brain after dosing; conditions: 24 h; dosed: Perfluorooctane Sulfonate; 20 mg/kg; oral; Female; F344
[14] = system: Rat; assay: concentration in plasma after dosing; conditions: dosed: Perfluorooctane Sulfonate, 2 mg/kg, iv, Female, F344
[15] = system: Rat; assay: concentration in kidney after dosing; conditions: 6 h; dosed: Perfluorooctane Sulfonate; 20 mg/kg; oral; Female; F344
[16] = system: Rat; assay: concentration in liver after dosing; conditions: 864 h; dosed: Perfluorooctane Sulfonate; 2 mg/kg; oral; Female; Harlan Sprague Dawley
[17] = system: Rat; assay: concentration in kidney after dosing; conditions: 24 h; dosed: Perfluorooctane Sulfonate; 2 mg/kg; oral; Female; Harlan Sprague Dawley
[18] = system: Rat; assay: concentration in plasma after dosing; conditions: 864 h; dosed: Perfluorooctane Sulfonate; 2 mg/kg; oral; Female; Harlan Sprague Dawley
[19] = system: Rat; assay: concentration in brain after dosing; conditions: 7 min; dosed: 2-Methyltetrahydrofuran; 40 mg/kg; iv; Male; Harlan Sprague Dawley
[20] = system: Rat; assay: concentration in plasma after dosing; conditions: 4 h; dosed: 2-Methyltetrahydrofuran; 40 mg/kg; iv; Female; Harlan Sprague Dawley
[21] = system: Rat; assay: concentration in plasma after dosing; conditions: 4 h; dosed: 2-Methyltetrahydrofuran; 40 mg/kg; iv; Male; Harlan Sprague Dawley
[22] = system: Rat; assay: concentration in brain after dosing; conditions: 0.2 h; dosed: 2-Methyltetrahydrofuran; 40 mg/kg; iv; Male; Harlan Sprague Dawley
[23] = system: Rat; assay: concentration in plasma after dosing; conditions: 0.5 h; dosed: 2-Methyltetrahydrofuran; 40 mg/kg; iv; Male; Harlan Sprague Dawley
[24] = system: Rat; assay: concentration in brain after dosing; conditions: 1.5 h; dosed: 2-Methyltetrahydrofuran; 40 mg/kg; iv; Male; Harlan Sprague Dawley
[25] = system: Rat; assay: concentration in brain after dosing; conditions: 4 h; dosed: 2-Methyltetrahydrofuran; 40 mg/kg; iv; Female; Harlan Sprague Dawley
[26] = system: Rat; assay: concentration in plasma after dosing; conditions: 1 h; dosed: Perfluorohexanoic Acid; 40 mg/kg; iv; Female; Harlan Sprague-Dawley
[27] = system: Rat; assay: concentration in plasma after dosing; conditions: 0.5 h; dosed: Perfluorohexanoic Acid; 40 mg/kg; iv; Male; F344
[28] = system: Rat; assay: concentration in brain after dosing; conditions: 0.5 h; dosed: Perfluorohexanoic Acid; 80 mg/kg; oral; Male; Harlan Sprague Dawley
[29] = system: Rat; assay: concentration in plasma after dosing; conditions: dosed: Perfluorohexanoic Acid, 40 mg/kg, oral, Male, Harlan Sprague Dawley
[30] = system: Rat; assay: concentration in kidney after dosing; conditions: 0.5 h; dosed: Perfluorohexanoic Acid; 80 mg/kg; oral; Female; Harlan Sprague Dawley
[31] = system: Rat; assay: concentration in kidney after dosing; conditions: 3 h; dosed: Perfluorohexanoic Acid; 80 mg/kg; oral; Female; Harlan Sprague Dawley

Cc1ccc(C)c(OCCCC(C)(C)C(=O)O)c1 [Gemfibrozil]
Conditions	concentration in plasma [ng/mL]
[1]	606
[2]	57500
[3]	2350
[4]	3370
[5]	33900
[6]	1510

O=C(O)CCC(F)(F)C(F)(F)C(F)(F)C(F)(F)C(F)(F)C(F)(F)C(F)(F)F [Fluorotelomer acid 7+3]
concentration in plasma [ng/mL]
Conditions	0.25 h	0.5 h	6 h	9 h
[7]	–	127	–	159
[8]	152	–	522	–

Conditions	concentration in brain [ng/g]	concentration in plasma [ng/mL]
[9]	463	–
[10]	–	726

ClC=C(Cl)Cl [trichloroethylene]
[11]
Conditions	concentration in expired air
0 h	1940 nM
0.053 h	22.4 ppm
0.17 h	302 nM
0.2372 h	3.23 ppm
0.3175 h	7.33 ppm
0.4773 h	6.01 ppm
0.5 h	200 nM
0.5703 h	2.6 ppm
0.97 h	1.56 ppm
1 h	129 nM
1.022 h	2.96 ppm
1.5 h	101 nM
2 h	79 nM
2.009 h	0.691 ppm
2.015 h	1.22 ppm
2.5 h	62 nM
3 h	61 nM
3.5 h	54 nM
4 h	49 nM
4.021 h	0.521 ppm
4.039 h	1.03 ppm
4.5 h	43 nM
5 h	42 nM
5.996 h	0.868 ppm
6 h	33 nM
6.02 h	0.517 ppm
7 h	27 nM
7.979 h	0.777 ppm
8 h	21 nM
9 h	21 nM
10 h	16 nM
10.1 h	0.554 ppm
326 s	12.3 ppm

O=S(=O)([O-])C(F)(F)C(F)(F)C(F)(F)C(F)(F)C(F)(F)C(F)(F)C(F)(F)C(F)(F)F [Perfluorooctane Sulfonate]
Conditions	concentration in brain [ng/g]	concentration in kidney [ng/g]	concentration in liver [ng/g]	concentration in plasma [ng/mL]
[12]	–	–	139000	–
[13]	15200	–	–	–
[15]	–	133000	–	–
[16]	–	–	11100	–
[17]	–	8400	–	–
[18]	–	–	–	1490

[14]
Conditions	concentration in plasma [ng/mL]
1 h	4240
192 h	4100
2376 h	105

CC1CCCO1 (stereo not drawn) [2-Methyltetrahydrofuran]
Conditions	concentration in brain [ng/mL]	concentration in plasma [ng/mL]
[19]	25400	–
[20]	–	186
[21]	–	1880
[22]	24900	–
[23]	–	25600
[24]	7510	–
[25]	185	–

O=C(O)C(F)(F)C(F)(F)C(F)(F)C(F)(F)C(F)(F)F [Perfluorohexanoic Acid]
Conditions	concentration in brain [ng/g]	concentration in kidney [ng/g]	concentration in plasma [ng/mL]
[26]	–	–	98.9
[27]	–	–	4980
[28]	2590	–	–
[30]	–	46000	–
[31]	–	71400	–

[29]
Conditions	concentration in plasma [ng/mL]
0.5 h	59900
9 h	9200
